Autophagy mod: autophagy modulators in MEF cells, primary screen, imaging, high-content, MEF GFP-LC3; MEF GFP-LC3 puncta imaging; test concentration mostly 10 µM; calls only at 10 µM (by protocol); 190,000 compounds, 0.98% hits; AID 463193, 2010;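 active = percentage of spot-positive cells more than 3 SD above its plate mean, without a fluorescence outlier flag or 80% toxicity; inconclusive = no clear call, values can overlap the other calls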;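 note: spot-positive cell cutoff set from DMSO-treated cells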
MT stabilizer: microtubule stabilizers in HeLa cells, primary screen, imaging, high-content imaging; HeLa tubulin immunostaining HCS, 24 h; share of cells brighter than vehicle mean+2SD; % tubulin-high responders, % at 10 µM; 200,000 compounds, 0.83% hits; AID 2205, 2009;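 active = plate Z-score above 3 for both tubulin-high and condensed-nucleus cell shares, with cell loss under 80%, at 10 µM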;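 note: anti alpha tubulin signal scored within the nucleus-defined area of each cell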
b-catenin transl: modulators of beta-catenin nuclear translocation, primary screen, imaging, HeLa cells, immunofluorescence, high-content; 190,000 compounds, 0.3% hits; nuclear translocation activity, % at 5 µM; AID 1665, 2009;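 active = nuclear translocation activity above 50% at 5 µM, with a well cell count of 50 or more; inconclusive = wells under 50 cells across six images, flagged as toxic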;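 note: per-cell ratio of nuclear to cytoplasmic median beta-catenin stain intensity; plate controls were DMSO negative control for no effect and GSK-3 inhibitor IX positive control for full effect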
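Test system: human HeLa cell line; Doses: 5 µM primary, 0.02–20 µM confirmation; Incubation: 24 h compound exposure, 37°C; Detection: beta-catenin immunofluorescence imaging with DAPI; Read-out: beta-catenin nuclear/cytoplasmic ratio, % activation.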
Ins promoter up: insulin promoter activators in MIN6 cells, imaging, high-content screening, mouse beta cells; MIN6 insulin promoter-GFP reporter; active compounds read high; z-score at 5 µM; 190,000 compounds, 0.3% hits; AID 1625, 2009;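 active = z-score above 3 at 5 µM with at least 500 cells counted in the well; inconclusive = wells under 500 cells, flagged as cytotoxic or low count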
* = called active by the depositor. Hits are enriched below; roughly 1.9% of the tested compounds scored in any of these assays.

Results for Cc1c(C(=O)C(=O)N2c3ccccc3CC2C)c2ccccc2n1C (stereo not drawn) ?
Autophagy mod: inactive; MT stabilizer: 17*; b-catenin transl: 6; Ins promoter up: -0.53

How did C=CCNc1nc(Nc2ccc(-c3nc4ccccc4o3)cc2)nc(N2CCOCC2)n1 do in these assays?
Autophagy mod: inactive; MT stabilizer: 1

Results for Cc1ccc(/C=C2/NC(=O)N(c3ccccc3)C2=O)o1 ?
Autophagy mod: inactive; MT stabilizer: 2; b-catenin transl: -1; Ins promoter up: 0.13

Results for COc1ccccc1NC(=O)c1oc2ccccc2c1NC(=O)c1cc(OC)c(OC)c(OC)c1 ?
Autophagy mod: active; MT stabilizer: 36*

Results for COc1cccc(C2=CC(c3ccccc3)n3nnnc3N2)c1 (stereo not drawn) ?
Autophagy mod: inactive; MT stabilizer: 32*

Results for CCN(CC)S(=O)(=O)c1ccc(N2CCOCC2)c(NS(=O)(=O)c2cc(C(C)(C)C)ccc2C)c1 ?
Autophagy mod: inactive; MT stabilizer: 2; b-catenin transl: 3; Ins promoter up: -1.4

How did N#CC1=C(N)Oc2cc(N)ccc2C1C1CCCCC1 (stereo not drawn) do in these assays?
Autophagy mod: inactive; MT stabilizer: 46*; Ins promoter up: 0.43

How did CCC1=Nc2cc(C(=O)NCc3cccnc3)ccc2Sc2ccc(C)cc21 do in these assays?
b-catenin transl: 64*

How did Cc1ccc(NC(=O)/C(C#N)=C(\N)C(Cl)(Cl)Cl)nc1 do in these assays?
Autophagy mod: active; MT stabilizer: 3; b-catenin transl: 2; Ins promoter up: -0.09

Results for Cc1c(NC(=O)c2cc(-c3ccccc3)on2)c(=O)n(-c2ccccc2)n1C ?
Autophagy mod: inactive; MT stabilizer: 3; Ins promoter up: -0.86

How did c1ccc2sc(SCSc3nc4ccccc4s3)nc2c1 do in these assays?
b-catenin transl: 2; Ins promoter up: -0.27

What do the screens show for `CN(CC(O)COc1ccc(OCC(O)CN(C)C2CCCCC2)cc1)C1CCCCC1` (stereo not drawn)?
Autophagy mod: active; MT stabilizer: 2; b-catenin transl: -4; Ins promoter up: 0.07

How did Cc1nn(-c2ccccc2)c2c1C1(C(=O)Nc3ccccc31)N1C(=N2)Sc2ccccc21 (stereo not drawn) do in these assays?
Autophagy mod: active; MT stabilizer: 3; b-catenin transl: -7; Ins promoter up: 0.27

How did CN(C)c1ccc(/C=C/C(=O)c2cccc(Br)c2)cc1 do in these assays?
Autophagy mod: active; MT stabilizer: 14*; b-catenin transl: 0; Ins promoter up: 2.9

Results for COC(=O)[C@@]1(Cc2ccccc2)[C@H]2c3cc(C(=O)N4CCCC4)n(CCSCCO)c3C[C@H]2CN1C(=O)c1ccccc1 ?
Autophagy mod: active; MT stabilizer: 4; b-catenin transl: 3; Ins promoter up: -1.4

How did COc1ccc(C2N=C(c3ccccc3)C(C)(C)N2O)cc1 (stereo not drawn) do in these assays?
Autophagy mod: inactive; MT stabilizer: 2; Ins promoter up: -0.43

What do the screens show for `CCc1nnc(NC(=O)CSc2nnc3c(C)cc4c(C)ccc(C)c4n23)s1`?
Autophagy mod: inactive; MT stabilizer: 20*; b-catenin transl: 63*; Ins promoter up: 0.15

What do the screens show for `CSc1nc(SCC(=O)NCc2ccco2)c2c3c(sc2n1)COC(C)(C)C3`?
Autophagy mod: inactive; MT stabilizer: 35*; b-catenin transl: -1; Ins promoter up: 0.69

How did O=C(N/N=C/c1cccs1)c1cc(-c2ccncc2)nc2ccccc12 do in these assays?
Autophagy mod: inactive; MT stabilizer: 5; b-catenin transl: 61*; Ins promoter up: -0.09

What do the screens show for `O=C(c1ccc2c(c1)OCO2)N1CCC(Cc2ccccc2)CC1`?
b-catenin transl: 2; Ins promoter up: -0.14

How did CCC(=O)NC(c1cccs1)c1cc(Cl)c2cccnc2c1O (stereo not drawn) do in these assays?
Autophagy mod: active; MT stabilizer: 3; b-catenin transl: 2; Ins promoter up: -4.2

What do the screens show for `Cc1[nH]c2ccccc2c1/C=N/NC(=O)c1cccc([N+](=O)[O-])c1`?
Autophagy mod: inactive; MT stabilizer: 3; b-catenin transl: -3; Ins promoter up: -0.29

Results for Cn1cc([N+](=O)[O-])c(C(=O)Nc2ccn(Cc3c(F)c(F)cc(F)c3F)n2)n1 ?
Autophagy mod: inactive; MT stabilizer: 2; b-catenin transl: 0; Ins promoter up: 1.4

Results for COCCCN1C(=O)c2[nH]nc(-c3ccccc3O)c2C1c1ccc(Cl)cc1 (stereo not drawn) ?
Autophagy mod: inactive; MT stabilizer: 44*; b-catenin transl: 0; Ins promoter up: 0.61

What do the screens show for `CCc1c(C)nc2ncnn2c1Nc1ccc(C)c(C)c1`?
Autophagy mod: inactive; MT stabilizer: 4
